# Measured values pooled from the literature.
# Compare with care: the assays were run in different laboratories.
# Target: TGF-beta receptor type-2 (TGFBR2, Homo sapiens, UniProt P37173)
Structure (SMILES),effect on,mode,technique,concentration,quantity,value
CC(C)(O)[C@H]1CC[C@H](Nc2ccc3ncc(-c4cccc(C(F)(F)F)c4)n3n2)CC1,enzyme activity,inhibitor,,1 µM,remaining activity,73.8%
CCC(=O)N[C@@H]1CC[C@H](C(=O)N(C)c2ccc(-c3nc4ccccc4o3)cc2)C1,cell-free assay,,competition with immobilised ligand,1 µM,remaining binding,100%
COc1cc2c(N3CCN(C(=O)Nc4ccc(OC(C)C)cc4)CC3)ncnc2cc1OCCCN1CCCCC1,cell-free assay,,,0.5 µM,remaining signal,102%
C[C@@H](c1cccc(C#N)c1)n1cc(Cl)cc(C(N)=O)c1=N,cell-free assay,,competition with immobilised ligand,1 µM,remaining binding,100%
N#CCCc1ccc2c(c1)-c1[nH]c3ccc([N+](=O)[O-])cc3c1CC(=O)N2,cell-free assay,,,0.5 µM,remaining signal,10.1%
CC(C)(C)c1nc2c(s1)c1nc(N)ncc1c1ccc(NS(=O)(=O)c3c(F)cccc3F)c(F)c12,enzyme activity,inhibitor,radiometric,1 µM,remaining activity,81%
O=C(Nc1cccnn1)N1CC(C/C=C/c2cncc(Oc3ccc(C(F)(F)F)cn3)n2)C1,cell-free assay,,competition with immobilised ligand,1 µM,remaining binding,100%
Cc1ccc(C(=O)Nc2ccc(CN3CCN(C)CC3)c(C(F)(F)F)c2)cc1C#Cc1cnc2cccnn12,cell-free assay,,,23.5 nM,remaining signal,76%
O=C(Nc1cnn(-c2csc(C(=O)NC3COC3)c2)c1)Nc1ccccc1Cl,enzyme activity,inhibitor,,5 µM,remaining activity,113%
Cc1ccc(Nc2nccc(N(C)c3ccc4c(C)n(C)nc4c3)n2)cc1S(N)(=O)=O,cell-free assay,,,0.5 µM,remaining signal,100%
CNCc1ccccc1-c1csc([C@@H](C)Nc2nc(C)nc3cc(OC)c(OC)cc23)c1,cell-free assay,,competition with immobilised ligand,1 µM,remaining binding,91%
COc1cc(Cl)c(C(=O)N[C@@H](CN[C@H]2CC[C@@H](N)CC2)Cc2ccc(C#N)cc2)cc1-c1ccc(CN[C@H](C)c2ccc(C)cc2)o1,enzyme activity,inhibitor,,1 µM,remaining activity,94%
